Here are results for 14 compounds from ChEMBL document CHEMBL1124859, “Nonsteroidal antiinflammatory drug hydroxamic acids. Dual inhibitors of both cyclooxygenase and 5-lipoxygenase” (J Med Chem, 1990).

Bounds are passed on as bounds.

Assay [1] concerns Rattus norvegicus. The assay can be described thus: In vivo ulcerogenicity was determined after peroral administration in rat. The assay is classed as functional. An outline of the steps:
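Rats were dosed orally. The ulcerogenic dose (UD50) was taken as the oral dose in mg/kg that produced ulcers in 50% of the rats tested.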

For assay [2], the species on record is Rattus norvegicus. The assay can be described thus: Relative binding affinity to 5-lipoxygenase and cyclooxygenase.
Assay [3] deals with Rattus norvegicus. The assay can be described thus: In vivo percent inhibition of mycobacterium foot-pad edema (MFE) after peroral administration was determined. The assay is classed as functional. In outline: (§1)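 Compounds were given orally to rats at the stated doses in mg/kg. Groups held 7–14 animals each. Foot-pad edema was scored as percent inhibition against controls, or as the dose giving a set level of inhibition (ID25 or ID40).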

Assay [4] has as its target T1, Polyunsaturated fatty acid 5-lipoxygenase (Rattus norvegicus, UniProt P12527).
T1 sequence (P12527 whole entry): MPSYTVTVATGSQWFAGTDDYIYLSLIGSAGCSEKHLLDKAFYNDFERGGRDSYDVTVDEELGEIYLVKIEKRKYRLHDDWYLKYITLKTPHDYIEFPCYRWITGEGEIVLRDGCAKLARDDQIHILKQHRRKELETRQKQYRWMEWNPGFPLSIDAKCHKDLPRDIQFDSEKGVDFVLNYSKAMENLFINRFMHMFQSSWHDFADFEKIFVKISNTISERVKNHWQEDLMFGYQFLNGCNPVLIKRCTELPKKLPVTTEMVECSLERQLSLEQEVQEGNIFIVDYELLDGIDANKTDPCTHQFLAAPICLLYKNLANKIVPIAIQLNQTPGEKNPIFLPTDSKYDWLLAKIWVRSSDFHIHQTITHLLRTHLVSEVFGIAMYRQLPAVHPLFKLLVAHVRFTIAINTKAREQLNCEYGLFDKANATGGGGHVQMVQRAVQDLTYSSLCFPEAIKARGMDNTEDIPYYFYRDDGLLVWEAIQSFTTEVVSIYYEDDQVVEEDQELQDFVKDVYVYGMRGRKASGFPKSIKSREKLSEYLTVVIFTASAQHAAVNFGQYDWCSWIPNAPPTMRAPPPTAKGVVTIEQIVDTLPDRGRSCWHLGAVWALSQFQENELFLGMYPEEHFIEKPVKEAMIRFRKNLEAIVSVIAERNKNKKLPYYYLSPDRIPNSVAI
The assay is described as follows: Inhibition of 5-lipoxygenase in intact RBL-1 cell line. The assay is classed as cell-based. In outline: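 RBL-1 cells at 2 × 10⁶ cells/mL were held in PBS with 1.0 mM Ca²⁺. They were incubated with or without inhibitor for 7 min at 37 °C, with 5 μM ionophore A-23187. LTB₄ was measured by radioimmunoassay. IC50 came from regression of percent inhibition against inhibitor concentration; otherwise percent inhibition at the highest concentration tested was given.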

For assay [5], the system named is Rattus norvegicus. The assay is described as follows: In vivo percent inhibition of carrageenan foot-pad edema (CFE) after peroral administration was determined. The assay is classed as functional. In outline: as §1
Assay [6] deals with Rattus norvegicus. The assay is described as follows: In vivo ulcerogenicity was determined after peroral administration at a dose of 200 mg/kg in rat; No significant ulceration. The class given is functional, organism-based. Also on record: dose 200 mg/kg.

The compound `COc1ccc2c(c1)c(CC(=O)NO)c(C)n2C(=O)c1ccc(Cl)cc1` [OXAMETACIN] registered a UD50 in the assay on Rattus norvegicus [1] of 103 mg/kg. Further, the IC50 ratio in the assay filed under Rattus norvegicus [2] turned out to be 6.8.
Broadly, the IC50 is the concentration needed to halve the response being measured. Consider `COc1ccc2c(c1)c(CC(=O)O)c(C)n2C(=O)c1ccc(Cl)cc1` [INDOMETHACIN], for which the ID40 with Rattus norvegicus [3] was 0.21 mg/kg. Also, the UD50 in the assay with Rattus norvegicus [1] is 5.4 mg/kg. For the same compound, in assay [4] (read-out: IC50), the IC50 is more than 100 µM.
Compound `Cc1ccc(Cl)c(Nc2ccccc2C(=O)[O-])c1Cl.O.[Na+]` [MECLOFENAMATE SODIUM] showed an ID40 in the assay with Rattus norvegicus [3] of 0.39 mg/kg. In the assay on Rattus norvegicus [1], the UD50 was 36 mg/kg. The compound also returned an ID25 with Rattus norvegicus [5] of 8.2 mg/kg.
Consider `COc1ccc2c(c1)c(CC(=O)N(O)C(C)C)c(C)n2C(=O)c1ccc(Cl)cc1`, for which, in the assay with Rattus norvegicus [3], the ID40 was found to be 0.82 mg/kg. For the same compound, in the assay with Rattus norvegicus [6], the UD50 result is “No significant inhibition”.
In the case of `Cc1ccc(Cl)c(Nc2ccccc2C(=O)NO)c1Cl`, in the assay on Rattus norvegicus [3], the ID40 came to 27 mg/kg. Further, the UD50 entry in the assay with Rattus norvegicus [6] was “No significant inhibition”.
Regarding `CC(C)Cc1ccc(C(C)C(=O)NO)cc1` (centres undefined) [IBUPROXAM], in the assay listed under Rattus norvegicus [2], the IC50 ratio amounted to 2. For the same compound, the IC50 in assay [4] (read-out: IC50) worked out at 20 µM.
`CONC(=O)Cc1c(C)n(C(=O)c2ccc(Cl)cc2)c2ccc(OC)cc12`: the UD50 in the assay with Rattus norvegicus [1] is 42 mg/kg. In addition, the IC50 ratio in the assay filed under Rattus norvegicus [2] is more than 120.
As for `CONC(=O)CC1=C(C)/C(=C/c2ccc([S+](C)[O-])cc2)c2ccc(F)cc21` (centres undefined), the IC50 in assay [4] (read-out: IC50) was 26 µM.
In the case of `CONC(=O)C(C)c1ccc(CC(C)C)cc1` (centres undefined), in the assay filed under Rattus norvegicus [2], the IC50 ratio was more than 5.5. The IC50 in assay [4] (read-out: IC50) is more than 32 µM.
With `CC1=C(CC(=O)O)c2cc(F)ccc2/C1=C\c1ccc([S+](C)[O-])cc1` (centres undefined), the 50% inhibitory concentration (IC50) in assay [4] (read-out: IC50) is more than 100 µM.
In the assay with Rattus norvegicus [3], `CONC(=O)c1ccccc1Nc1c(Cl)ccc(C)c1Cl` returned an ID40 of 24 mg/kg. The UD50 entry in the assay with Rattus norvegicus [6] is “No significant inhibition”. The ID25 in the assay with Rattus norvegicus [5] came out at 1.3 mg/kg.
Consider `CC(C)Cc1ccc(C(C)C(=O)N(C)O)cc1` (centres undefined), for which, in the assay filed under Rattus norvegicus [2], the IC50 ratio was 0.06. In addition, in assay [4] (read-out: IC50), the 50% inhibitory concentration (IC50) worked out at 1.2 µM.
Consider `CC(C)Cc1ccc(C(C)C(=O)O)cc1` (centres undefined) [IBUPROFEN], for which the IC50 entry in assay [4] (rbl-1) was “No significant inhibition”.
In turn, `Cc1ccc(Cl)c(Nc2ccccc2C(=O)N(C)O)c1Cl` displayed an ID40 in the assay on Rattus norvegicus [3] of 2.5 mg/kg. Further, the UD50 result with Rattus norvegicus [6] was “No significant inhibition”. Besides, in the assay with Rattus norvegicus [5], the ID25 stood at 0.2 mg/kg.
